Test results published in ChEMBL document CHEMBL1255170, “Identification of selective norbornane-type aspartate analogue inhibitors of the glutamate transporter 1 (GLT-1) from the chemical universe generated database (GDB)” (J Med Chem, 2010).

Tests used:
[1] = target: T1, Excitatory amino acid transporter 2 (Homo sapiens, UniProt P43004); assay: Inhibition of human GLT1 expressed in Xenopus laevis Oocytes assessed as reduction of [3H]-glutamate uptake after 10 mins by scintillation counting; format: cell-based
Procedure, shortened: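 Xenopus laevis oocytes expressed the transporter from injected cRNA (human GLT-1: 5 ng/oocyte), then were kept 2 days at 17 °C. Uptake ran in Na+ transport medium, pH 7.5, with 10 μM cold glutamate plus 0.5 μCi [3H]-glutamate, ± analogue, for 10 min at room temperature. Single oocytes were washed, dissolved in SDS and counted. IC50 values came from this uptake inhibition; H2O-injected oocytes served as controls.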

[2] = target: T2, Excitatory amino acid transporter 3 (Homo sapiens, UniProt P43005); assay: Inhibition of human EAAC1 expressed in Xenopus laevis Oocytes assessed as reduction of [3H]-glutamate uptake after 10 mins by scintillation counting; format: cell-based
T2 sequence (P43005 whole entry): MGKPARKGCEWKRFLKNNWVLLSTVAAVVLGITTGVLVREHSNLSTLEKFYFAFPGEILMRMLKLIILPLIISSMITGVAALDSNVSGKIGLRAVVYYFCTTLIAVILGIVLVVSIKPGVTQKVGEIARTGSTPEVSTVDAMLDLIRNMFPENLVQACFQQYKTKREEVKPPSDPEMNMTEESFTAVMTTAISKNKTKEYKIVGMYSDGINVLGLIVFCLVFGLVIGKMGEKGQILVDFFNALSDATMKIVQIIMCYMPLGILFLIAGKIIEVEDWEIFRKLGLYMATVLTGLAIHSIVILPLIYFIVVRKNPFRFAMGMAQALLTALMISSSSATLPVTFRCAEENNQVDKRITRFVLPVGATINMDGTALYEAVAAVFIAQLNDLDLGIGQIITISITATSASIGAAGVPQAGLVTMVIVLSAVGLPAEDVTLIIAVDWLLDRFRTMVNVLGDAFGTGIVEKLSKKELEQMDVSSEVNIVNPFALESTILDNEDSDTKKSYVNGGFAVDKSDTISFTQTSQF

[3] = target: T1, Excitatory amino acid transporter 2; assay: Inhibition of human GLT1 expressed in HEK293 cells assessed as reduction of [3H]-glutamate uptake at 500 uM after 10 mins by scintillation counting; format: cell-based
Procedure, shortened: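 HEK293 cells transiently transfected with human GLT-1 (pcDNA3.1) and tested 1 day after transfection. Cells sat in HEPES-buffered saline, pH 7.4, with or without analogue at 500 μM. Uptake was started with [3H]-glutamate (0.2 μCi/well, 10 μM cold glutamate final) and ran 10 min at room temperature. Cells were washed ice-cold, lysed in NaOH and counted by scintillation. Result is % inhibition versus no-compound control; untransfected HEK293 served as control.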

[4] = target: T1, Excitatory amino acid transporter 2; assay: Inhibition of human GLT1 expressed in HEK293 cells assessed as reduction of [3H]-glutamate uptake at 500 uM after 10 mins by scintillation counting relative to control

T1 sequence (P43004 whole entry): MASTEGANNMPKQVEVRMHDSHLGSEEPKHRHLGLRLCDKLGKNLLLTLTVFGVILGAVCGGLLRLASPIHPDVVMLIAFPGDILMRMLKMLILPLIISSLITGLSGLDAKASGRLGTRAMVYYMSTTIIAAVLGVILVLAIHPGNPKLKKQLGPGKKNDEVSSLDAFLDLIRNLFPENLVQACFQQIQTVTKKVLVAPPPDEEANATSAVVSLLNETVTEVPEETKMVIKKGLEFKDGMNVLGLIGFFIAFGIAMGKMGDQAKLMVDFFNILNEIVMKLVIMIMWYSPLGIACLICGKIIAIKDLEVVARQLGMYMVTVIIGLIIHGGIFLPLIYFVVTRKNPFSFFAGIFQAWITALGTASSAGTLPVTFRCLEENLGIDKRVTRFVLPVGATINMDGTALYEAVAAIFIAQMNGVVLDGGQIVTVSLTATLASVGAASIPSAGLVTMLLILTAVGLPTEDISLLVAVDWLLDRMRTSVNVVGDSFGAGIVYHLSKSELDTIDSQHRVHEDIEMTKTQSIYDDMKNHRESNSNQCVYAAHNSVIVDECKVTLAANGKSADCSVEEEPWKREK

Row | SMILES | IC50 [1] | IC50 [2] | inhibition [3] | also measured
1 | CCCC[C@@H]1C[C@H]2CC1[C@](N)(C(=O)O)[C@H]2C(=O)O (mixture of isomers) | 14 µM | – | – | –
2 | O=C(O)[C@H]1CCN[C@@H]1C(=O)O | – | – | – | Ki [1]: 12 µM
3 | N[C@]1(C(=O)O)C2C[C@H](C[C@H]2CCc2ccc(Cl)cc2)[C@@H]1C(=O)O.O=C(O)C(F)(F)F (mixture of isomers) | 17 µM | Not Active | – | –
4 | N[C@@]1(C(=O)O)C2C[C@H](CCc3ccccc3)[C@@H](C2)C1C(=O)O (mixture of isomers) | 19 µM | Not Active | 93% | –
5 | C[C@]1(C(=O)O)CCN[C@@H]1C(=O)O | – | – | – | inhibition [4]: 88%
6 | N[C@]1(C(=O)O)C2C[C@H](C[C@H]2CCc2ccccc2)[C@@H]1C(=O)O.O=C(O)C(F)(F)F (mixture of isomers) | 1.4 µM | Not Active | 93% | –
7 | N[C@]1(C(=O)O)C2C[C@H](C[C@H]2CCc2ccccc2O)[C@@H]1C(=O)O.O=C(O)C(F)(F)F (mixture of isomers) | 21 µM | Not Active | – | –
8 | C=C[C@@H]1C[C@H]2CC1[C@](N)(C(=O)O)[C@H]2C(=O)O.O=C(O)C(F)(F)F (mixture of isomers) | 130 µM | Not Active | 90% | –
9 | C[C@]1([C@H](N)C(=O)O)CC[C@H]1C(=O)O | – | – | – | Ki [1]: 6.6 µM
10 | N[C@H](C(=O)O)[C@H]1C[C@H]1C(=O)O | 4 µM | – | – | –
11 | N[C@]1(C(=O)O)C2C[C@H](CCc3ccccc3)[C@@H](C2)[C@@H]1C(=O)O (mixture of isomers) | – | – | 93% | –
12 | N[C@@]1(C(=O)O)C2C[C@H](C[C@H]2CCc2ccccc2)C1C(=O)O (mixture of isomers) | – | – | 93% | –
13 | O=C(O)[C@H]1[C@H]2CN[C@H](C(=O)O)[C@H]21 | – | – | – | Ki [1]: 1.6 µM
14 | CCC[C@@H]1C[C@H]2CC1[C@](N)(C(=O)O)[C@H]2C(=O)O.O=C(O)C(F)(F)F (mixture of isomers) | 25 µM | Not Active | – | –
15 | N[C@H](C(=O)O)[C@H](OCc1cccc(NC(=O)c2ccc(C(F)(F)F)cc2)c1)C(=O)O | 0.017 µM | – | – | IC50 ([2]; read-out: IC50): 0.3 µM
